# Measurements published in the RNAGym collection of RNA variant scans (doi:10.1126/science.aae0568).
# Fewer inactive variants are shown than the library holds.
# B1: tRNA (parent)
# chain: GUUCCGUUGGCGUAAUGGUAACGCGUCUCCCUCCUAAGGAGAAGACUGCGGGUUCGAGUCCCGUACGGAACG
# Variants of: B1
# Test: yeast fitness relative to wild type (ratio to wild type); higher = fitter; tRNA-Arg(CCU), competitive growth, 37 C, YPD
# Outline: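 Variants of the tRNA-Arg(CCU) gene were chemically synthesised with a 3% per-site mutation rate across 69 sites and placed at the native genomic locus in Saccharomyces cerevisiae. Six parallel replicates of the pooled strains were competed in YPD at 37°C for 24 hours, and gene amplicons from the start and end populations were read by 100-nucleotide paired-end sequencing. Darwinian fitness relative to wild type was derived from changes in genotype frequencies. Genotypes required ≥ 100 starting reads, and estimates < 0.5 were set to 0.5.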
row,Variant,yeast fitness
1,U19A C27U G44C G48C C66U,≤ 0.5
2,U19A C27U U59A A65C G67U,0.575
3,U19A G44C G67C,0.639
4,U19A C22U G56A,0.547
5,U19A C24A C30G C34U G51A G52C C66U,≤ 0.5
6,U19A C27A G52C,≤ 0.5
7,U19A C29G A69C,0.547
8,U19C A20U C22U C27G G48C G51A,≤ 0.5
9,U19A U26C C30A,0.639
10,U19A C30A A43G,≤ 0.5
11,U19C A36U,0.566
12,U19C A20G,0.964
13,U19C A20C C33U U35A C49A,0.539
14,U19A C24G C33G C34G G51A,0.531
15,U19C A20C A21U C55U A65U,≤ 0.5
16,U19A C34U A42U,0.543
17,U19A C46A A69U,0.752
18,U19A A70G,0.913
19,U19C A21U C31U A42G A43U,0.929
20,U19A A43U C46G,0.658
21,U19A C27G C31U A70G,≤ 0.5

row,Variant,yeast fitness
1,U19A G39C G63C,≤ 0.5
2,U19A U53C,0.806
3,U19C A36G A43G C60U C62U A70C,≤ 0.5
4,U19A C34G G52A,≤ 0.5
5,U19A A45U U54G,0.631
6,U19A C22U,0.709
7,U19A G51A,0.768
8,U19A G51C,0.636
9,U19A C30A A43G C49U C55A,0.64
10,U19A C31U U53A,≤ 0.5
11,U19A G23C,0.549
12,U19C A20U A43U,0.66
13,U19A G25A A43C U53G G63C,≤ 0.5
14,U19A A45G A57C,≤ 0.5
15,U19A G39A G63C,≤ 0.5
16,U19C A20U C22U C27G G39U,≤ 0.5
17,U19C A20U G56C A57U,0.562
18,U19A C27U A45C G63A,0.729
19,U19C A21C G39C C61U,≤ 0.5
20,U19A C31G A36U A65U,≤ 0.5
21,U19A U64C,0.901

row,Variant,yeast fitness
1,U19A U64G,0.687
2,U19C A37C G63A,≤ 0.5
3,U19A A43U A70U,0.825
4,U19A U59A C62A,≤ 0.5
5,U19A C61G G67A,≤ 0.5
6,U19A C27U C29U,0.697
7,U19C A20U C22U C27G,0.532
8,U19A C27U C66U,0.786
9,U19C A21G,0.906
10,U19C A21G U26G G39C C46A A70C,≤ 0.5
11,U19A C24G C33G C34G A57G,0.579
12,U19A A65G,1.05
13,U19A A65C,1.01
14,U19C A20U A57G,0.695
15,U19A C34G A43C A70G,≤ 0.5
16,U19C A20U A70U,0.794
17,U19A A43U C62U,0.771
18,U19C A20U A69U,1.05
19,U19A G25C C33A A37G,≤ 0.5
20,U19C A21C G51A G58A,≤ 0.5
21,U19A C27U A42U A45G U64A,≤ 0.5

row,Variant,yeast fitness
1,U19A U59C C61A U64C,≤ 0.5
2,U19A C24U U64C,0.689
3,U19A C60A,0.623
4,U19A C60U,0.819
5,U19A G48C G67C,≤ 0.5
6,U19C A21U C49U,0.966
7,U19A G44C,0.971
8,U19A C61A G68C,0.648
9,U19A G25A A40C C46U,0.588
10,U19A C30A A65G,0.673
11,U19A C24U G38A U54C A69C,≤ 0.5
12,U19A A69U,1.04
13,U19A A69C,1.08
14,U19A U28C G39C,≤ 0.5
15,U19A C29A,0.712
16,U19A C29U,0.76
17,U19A C29G,0.685
18,U19A A45U A69U,0.739
19,U19A C29A G67A,≤ 0.5
20,U19A G48C,0.861
